Reference: ChEMBL document CHEMBL1649506, “Novel antiviral agent DTriP-22 targets RNA-dependent RNA polymerase of enterovirus 71” (Antimicrob Agents Chemother, 2009)
Activity calls are given as the source filed them. The calls are words filed in the database; no cut-off is given here.

Legend:
[1] = system: Enterovirus A71; experiment: Antiviral activity against 1 MOI EV71 infected in human RD cells assessed as inhibition of viral RNA production at 2 uM after 6 to 14 hrs by slot blot analysis; type: functional, organism-based
How it was run: (§1)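 RD cells infected with EV71 at MOI 1 PFU/cell for 1 h at room temperature, washed, then kept in medium with 2 μM compound at 35°C. Intracellular RNA extracted at intervals p.i. Viral RNA quantified by TaqMan real-time RT-PCR, or by slot blot with DIG-labelled genome- and antigenome-specific RNA probes. Compared with DMSO at each time point.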

[2] = system: Coxsackievirus B2; experiment: Antiviral activity against Coxsackievirus B2 infected in human RD cells assessed as protection against virus-induced cytopathogenicity; type: functional, organism-based; conditions: Enterovirus B
How it was run: (§2)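 CPE neutralization test: cells seeded at 3 × 10^4/well and grown 24 h at 37°C, infected at MOI 0.005 PFU/cell. After adsorption, medium with 2% FBS and compound (twofold dilutions from 25 μM) or 0.5% DMSO added. Incubated 64 h at 35°C, then formaldehyde-fixed and crystal violet-stained, read at OD570. Triplicate, repeated at least twice. EC50 interpolated between bracketing dilutions.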

[3] = Antiviral activity against Coxsackievirus A10 infected in human RD cells assessed as protection against virus-induced cytopathogenicity; type: functional, cell-based; conditions: Enterovirus A; how it was run: as §2
[4] = system: Enterovirus A71; experiment: Inhibition of EV71 recombinant 3D polymerase expressed in Escherichia coli BL21 (DE3) assessed as inhibition of Vpg-pU(pU) synthesis at 250 to 500 uM by gel electrophoresis
How it was run: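 VPg uridylylation: 1 μM recombinant EV71 3D with 2 μg synthetic VPg, 0.5 μg poly(rA)300, 10 μM UTP plus 0.04 μM [α-32P]UTP, in 50 mM HEPES pH 7.5 with 2.5 mM Mn(OAc)2 and 8% glycerol. Incubated 60 min at 33°C. Products resolved on 13.5% Tricine SDS-PAGE and detected by autoradiography.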

[5] = system: Enterovirus A71; experiment: Antiviral activity against EV71 harboring 3D […] R163K mutant gene infected in human RD cells assessed as inhibition of viral plaque formation 16 hrs by plaque formation assay; type: functional, organism-based; conditions: Enterovirus A
[6] = system: Enterovirus A71; experiment: Antiviral activity against 1 MOI EV71 infected in human RD cells assessed as inhibition of IRES-mediated viral RNA translation at 2 uM after 6 to 14 hrs by luciferase reporter gene assay; type: functional, organism-based
[7] = system: Enterovirus A71; experiment: Antiviral activity against 1 MOI EV71 infected in human RD cells assessed as inhibition of viral plaque formation 16 hrs by plaque formation assay; type: functional, organism-based; conditions: Enterovirus A
How it was run: (§3)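 Virus yield assay: RD cells (6 × 10^5/well) infected with EV71 TW/2231/98 at the stated MOI for 1 h at room temperature, washed twice, then kept in 2% FBS medium with compound (0–2.5 μM) at 35°C. At 16 h p.i., supernatant and debris pooled and titrated by plaque assay in RD cells (0.3% agarose overlay, 4 days at 35°C, crystal violet, PFU/ml).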

[8] = system: Enterovirus A71; experiment: Antiviral activity against 1 MOI EV71 infected in human RD cells assessed as inhibition of viral progeny production at 1 uM treated 2 hrs postinfection measured after 16 hrs; type: functional; conditions: Enterovirus A
[9] = system: Enterovirus A71; experiment: Antiviral activity against 1 MOI EV71 infected in human RD cells assessed as inhibition of viral RNA production at 2 uM after 6 to 14 hrs by real-time RT-PCR analysis; type: functional; conditions: Enterovirus A; how it was run: as §1
[10] = system: Enterovirus A71; experiment: Antiviral activity against 1 MOI EV71 infected in human RD cells assessed as viral progeny production at 1 uM treated 4 hrs postadsorption measured after 16 hrs; type: functional
[11] = system: Coxsackievirus B6; experiment: Antiviral activity against Coxsackievirus B6 infected in human RD cells assessed as protection against virus-induced cytopathogenicity; type: functional, organism-based; conditions: Enterovirus B; how it was run: as §2
[12] = system: Enterovirus A71; experiment: Antiviral activity against EV71 harboring VP1 […] V192M mutant gene infected in human RD cells assessed as inhibition of viral plaque formation 16 hrs by plaque formation assay; type: functional, organism-based
[13] = system: Coxsackievirus B5; experiment: Antiviral activity against Coxsackievirus B5 infected in human RD cells assessed as protection against virus-induced cytopathogenicity; type: functional, organism-based; conditions: Enterovirus B; how it was run: as §2
[14] = system: Enterovirus A71; experiment: Antiviral activity against EV71 harboring 2C […] T256A mutant gene infected in human RD cells assessed as inhibition of viral plaque formation 16 hrs by plaque formation assay; type: functional, organism-based; conditions: Enterovirus A
[15] = system: Enterovirus A71; experiment: Antiviral activity against EV71 infected in human RD cells assessed as inhibition of viral plaque formation 16 hrs by plaque formation assay; type: functional, organism-based; conditions: Enterovirus A
[16] = system: Coxsackievirus B3; experiment: Antiviral activity against Coxsackievirus B3 infected in human RD cells assessed as protection against virus-induced cytopathogenicity; type: functional, organism-based; conditions: Enterovirus B; how it was run: as §2
[17] = system: rhinovirus A2; experiment: Antiviral activity against HRV2 infected in human RD cells assessed as protection against virus-induced cytopathogenicity; type: functional, organism-based; conditions: Rhinovirus A; how it was run: as §2
[18] = system: Enterovirus A71; experiment: Antiviral activity against 0.001 PFU/cell EV71 infected in human RD cells assessed as inhibition of viral plaque formation at 0.1 uM after 16 hrs by plaque formation assay; type: functional; set-up: scale not given: the % may be the effect or the level left; how it was run: as §3
[19] = system: Human alphaherpesvirus 1; experiment: Antiviral activity against HSV1 infected in human RD cells assessed as protection against virus-induced cytopathogenicity; type: functional, organism-based; conditions: Human alphaherpesvirus 1, RD
[20] = system: Enterovirus A71; experiment: Antiviral activity EV71 1743 infected in human RD cells assessed as protection against virus-induced cytopathogenicity; type: functional, organism-based; conditions: Enterovirus A, 1743, RD; how it was run: as §2
[21] = system: Enterovirus A71; experiment: Antiviral activity EV71 4643 infected in human RD cells assessed as protection against virus-induced cytopathogenicity; type: functional, organism-based; conditions: Enterovirus A, 4643, RD; how it was run: as §2
[22] = system: Coxsackievirus A24; experiment: Antiviral activity against Coxsackievirus A24 infected in human RD cells assessed as protection against virus-induced cytopathogenicity; type: functional, organism-based; conditions: Enterovirus C; how it was run: as §2
[23] = system: Polymerase 3D (Human enterovirus 71 STH/MCN/2006), B2G369 [R163K]; experiment: Inhibition of EV71 recombinant 3D polymerase R163K mutant expressed in Escherichia coli BL21 (DE3) assessed as enzyme activity at 250 to 500 uM by polymerase elongation assay; set-up: scale not given: the % may be the effect or the level left; conditions: Enterovirus A71
[24] = system: Enterovirus A71; experiment: Inhibition of EV71 recombinant 3D polymerase expressed in Escherichia coli BL21 (DE3) by polymerase elongation assay
How it was run: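 His-tagged EV71 3D polymerase made in E. coli BL21(DE3) (50 μM IPTG, 25°C, 4 h) and purified on a nickel column. Assay used 1 μM enzyme in 50 mM HEPES pH 7.5, 5 mM MgCl2, 60 μM ZnCl2, 10 mM 2-mercaptoethanol, 5 μM UTP plus [α-32P]UTP, and dT15/poly(rA)300 primer/template. Run 10 min at 30°C, stopped with EDTA, product captured on DE81 filters and counted by scintillation.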

[25] = system: Coxsackievirus B1; experiment: Antiviral activity against Coxsackievirus B1 infected in human RD cells assessed as protection against virus-induced cytopathogenicity; type: functional, organism-based; conditions: Enterovirus B; how it was run: as §2
[26] = system: Enterovirus A71; experiment: Antiviral activity against 0.001 PFU/cell EV71 TW/2231/98 infected in human RD cells assessed as inhibition of viral plaque formation after 5 passages by plaque formation assay; type: functional, organism-based; conditions: Enterovirus A, TW/2231/98, RD
[27] = Cytotoxicity against human RD cells after 16 hrs by MTS-based assay; type: cell-based
[28] = system: Enterovirus A71; experiment: Antiviral activity EV71 BrCr infected in human RD cells assessed as protection against virus-induced cytopathogenicity; type: functional, organism-based; conditions: Enterovirus A; how it was run: as §2
[29] = system: Enterovirus A71; experiment: Antiviral activity against 1 MOI EV71 infected in human RD cells assessed as inhibition of viral progeny production at 1 uM treated 4 hrs postadsorption measured after 16 hrs; type: functional, organism-based
[30] = system: Influenza B virus; experiment: Antiviral activity against influenza B virus infected in human RD cells assessed as protection against virus-induced cytopathogenicity; type: functional, organism-based; how it was run: as §2
[31] = system: Enterovirus A71; experiment: Antiviral activity EV71 2231 infected in human RD cells assessed as protection against virus-induced cytopathogenicity; type: functional, organism-based; conditions: Enterovirus A, 2231, RD; how it was run: as §2
[32] = system: Coxsackievirus A16; experiment: Antiviral activity against Coxsackievirus A16 infected in human RD cells assessed as protection against virus-induced cytopathogenicity; type: functional, cell-based; conditions: Enterovirus A; how it was run: as §2
[33] = system: Enterovirus A71; experiment: Antiviral activity against 0.001 MOI EV71 infected in human RD cells assessed as inhibition of viral plaque formation 16 hrs by plaque formation assay; type: functional, organism-based; conditions: Enterovirus A; how it was run: as §3
[34] = system: Human alphaherpesvirus 2; experiment: Antiviral activity against HSV2 infected in human RD cells assessed as protection against virus-induced cytopathogenicity; type: functional, organism-based; conditions: Human alphaherpesvirus 2, RD
[35] = system: Echovirus E9; experiment: Antiviral activity against Echovirus 9 infected in human RD cells assessed as protection against virus-induced cytopathogenicity; type: functional, organism-based; conditions: Enterovirus B; how it was run: as §2
[36] = system: Enterovirus A71; experiment: Antiviral activity against 0.001 PFU/cell EV71 TW/2231/98 infected in human RD cells assessed as inhibition of viral plaque formation after 10 passages by plaque formation assay; type: functional, organism-based; conditions: Enterovirus A, TW/2231/98, RD
[37] = system: Influenza A virus; experiment: Antiviral activity against Influenza A virus (A/WSN/1933(H1N1)) infected in human RD cells assessed as protection against virus-induced cytopathogenicity; type: functional, organism-based; how it was run: as §2
[38] = system: Enterovirus A71; experiment: Antiviral activity against 0.001 PFU/cell EV71 TW/2231/98 infected in human RD cells assessed as inhibition of viral plaque formation after 16 hrs by plaque formation assay; type: functional, organism-based; conditions: Enterovirus A, TW/2231/98, RD; how it was run: as §3
[39] = Selectivity index, ratio of CC50 for human RD cells to EC50 for 1 MOI EV71 infected in human RD cells
[40] = system: Coxsackievirus A9; experiment: Antiviral activity against Coxsackievirus A9 infected in human RD cells assessed as protection against virus-induced cytopathogenicity; type: functional, organism-based; conditions: Enterovirus B; how it was run: as §2
[41] = system: Enterovirus A71; experiment: Antiviral activity against 0.001 PFU/cell EV71 TW/2231/98 infected in human RD cells assessed as inhibition of viral plaque formation after 14 passages by plaque formation assay; type: functional, organism-based; conditions: Enterovirus A, TW/2231/98, RD
[42] = system: Coxsackievirus B4; experiment: Antiviral activity against Coxsackievirus B4 infected in human RD cells assessed as protection against virus-induced cytopathogenicity; type: functional, organism-based; conditions: Enterovirus B; how it was run: as §2
[43] = system: Enterovirus A71; experiment: Antiviral activity against EV71 harboring 3D […] R163K/S264L mutant gene infected in human RD cells assessed as inhibition of viral plaque formation 16 hrs by plaque formation assay; type: functional, organism-based; conditions: Enterovirus A

Structure (SMILES): Cc1ccsc1C(c1ccccc1Br)N1CCN(c2ncnc3c2cnn3-c2ccccc2)CC1 (stereo not drawn)
- inhibition [1]: Active
- EC50 [2]: 70 nM
- EC50 [3]: 1060 nM
- inhibition [4]: inactive
- EC50 [5]: > 25000 nM
- inhibition [6]: inactive
- EC50 [7]: 160 nM
- inhibition at 1 µM [8]: 79%
- inhibition at 2 µM [9]: 87%
- Activity [10]: 76%
- EC50 [11]: 330 nM
- EC50 [12]: 240 nM
- EC50 [13]: 130 nM
- EC50 [14]: 279 nM
- EC50 [15]: 308 nM
- EC50 [16]: 260 nM
- EC50 [17]: 1690 nM
- Activity [18]: 95%
- EC50 [19]: > 25000 nM
- EC50 [20]: 440 nM
- EC50 [21]: 130 nM
- EC50 [22]: 80 nM
- Activity [23]: 28%
- inhibition [24]: Dose-dependent effect
- EC50 [25]: 240 nM
- EC50 [26]: 250 nM
- CC50 at 16 h [27]: 100000 nM
- EC50 [28]: 150 nM
- inhibition [29]: inactive
- EC50 [30]: 5900 nM
- EC50 [31]: 980 nM
- EC50 [32]: 80 nM
- EC50 [33]: 23 nM
- EC50 [34]: > 25000 nM
- EC50 [35]: 1220 nM
- EC50 [36]: > 25000 nM
- EC50 [37]: 5980 nM
- EC50 [38]: 740 nM
- Ratio CC50/EC50 [39]: 625
- EC50 [40]: 990 nM
- EC50 [41]: > 25000 nM
- EC50 [42]: 230 nM
- EC50 [43]: > 25000 nM
